From ChEMBL document CHEMBL1145249, “A potent and selective nonpeptide antagonist of the melanocortin-4 receptor induces food intake in satiated mice” (Bioorg Med Chem Lett, 2005)

Tests used:
Melanocortin receptor 3 = Melanocortin receptor 3 (Homo sapiens, UniProt P41968); assay: Binding affinity for melanocortin-3 receptor transfected in HEK 293 cells using [125I]NDP-MSH as radioligand; format: cell-based, HEK293
Outline: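 Competition binding at human MC3 or MC4 receptor stably transfected into HEK293 cells, displacing [125I]-NDP-MSH radioligand; Ki reported; values averaged from three or more independent measurements.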

Melanocortin receptor 4 [1] = molecular target: T1, Melanocortin receptor 4 (Homo sapiens, UniProt P32245); assay: Binding affinity for melanocortin-4 receptor transfected in HEK 293 cells using [125I]NDP-MSH as radioligand; format: cell-based, HEK293
Melanocortin receptor 4 [2] = molecular target: T1, Melanocortin receptor 4; assay: Intrinsic activity towards human alpha-MSH stimulated cAMP level in HEK293 cells
[3] = molecular target: T2, Melanocyte-stimulating hormone receptor (Homo sapiens, UniProt Q01726); assay: Binding affinity at melanocortin-1 receptor stably transfected in HEK 293 cells using [125I]NDP-MSH as radiolabeled; format: cell-based, HEK293
Outline: (§1)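 Competition binding at human MC1 or MC5 receptor stably expressed in HEK293 cells, with [125I]-NDP-MSH as the displaced radioligand; Ki determined.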
Target sequence in this assay (Q01726 whole entry): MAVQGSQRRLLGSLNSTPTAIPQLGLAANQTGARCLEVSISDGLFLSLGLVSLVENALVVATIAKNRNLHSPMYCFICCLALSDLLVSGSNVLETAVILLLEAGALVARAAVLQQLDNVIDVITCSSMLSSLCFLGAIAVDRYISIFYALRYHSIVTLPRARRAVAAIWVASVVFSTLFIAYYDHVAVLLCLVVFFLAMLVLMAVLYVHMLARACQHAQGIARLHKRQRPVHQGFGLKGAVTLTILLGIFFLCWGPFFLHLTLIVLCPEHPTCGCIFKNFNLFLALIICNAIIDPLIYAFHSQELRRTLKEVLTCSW

Melanocortin receptor 5 = Melanocortin receptor 5 (Homo sapiens, UniProt P33032); assay: Binding affinity at melanocortin-5 receptor stably transfected in HEK 293 cells using [125I]NDP-MSH as radiolabeled; format: cell-based, HEK293; outline: as §1
[4] = molecular target: T2, Melanocyte-stimulating hormone receptor; assay: Percent inhibition of human melanocortin 1 receptor at 10 uM concentration
Target sequence in this assay (Q01726 whole entry, looked up): as the sequence (Q01726 whole entry) above

Melanocortin receptor 4 [5] = molecular target: T1, Melanocortin receptor 4; assay: Intrinsic activity towards human alpha-MSH stimulated cAMP level in HEK293 cells by 10 uM compound

Sequence of Melanocortin receptor 3 (P41968 whole entry): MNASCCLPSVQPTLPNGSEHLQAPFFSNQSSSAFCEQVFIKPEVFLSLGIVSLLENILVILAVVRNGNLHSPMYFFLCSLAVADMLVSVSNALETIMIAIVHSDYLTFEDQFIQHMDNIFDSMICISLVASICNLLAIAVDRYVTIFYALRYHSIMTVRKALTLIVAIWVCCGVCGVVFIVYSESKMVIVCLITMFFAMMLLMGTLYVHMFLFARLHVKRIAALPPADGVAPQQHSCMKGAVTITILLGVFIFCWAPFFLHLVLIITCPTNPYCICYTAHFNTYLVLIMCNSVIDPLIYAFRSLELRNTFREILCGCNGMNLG
T1 sequence (P32245 whole entry): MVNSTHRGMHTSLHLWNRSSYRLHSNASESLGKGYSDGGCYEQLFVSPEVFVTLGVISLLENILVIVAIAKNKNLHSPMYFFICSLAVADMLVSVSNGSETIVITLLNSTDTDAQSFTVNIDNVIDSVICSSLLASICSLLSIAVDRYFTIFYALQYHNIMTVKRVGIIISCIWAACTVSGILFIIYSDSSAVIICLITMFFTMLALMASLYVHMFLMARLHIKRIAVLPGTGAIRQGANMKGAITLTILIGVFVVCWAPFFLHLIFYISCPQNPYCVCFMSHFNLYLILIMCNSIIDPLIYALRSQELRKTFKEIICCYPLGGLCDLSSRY
Sequence of Melanocortin receptor 5 (P33032 whole entry): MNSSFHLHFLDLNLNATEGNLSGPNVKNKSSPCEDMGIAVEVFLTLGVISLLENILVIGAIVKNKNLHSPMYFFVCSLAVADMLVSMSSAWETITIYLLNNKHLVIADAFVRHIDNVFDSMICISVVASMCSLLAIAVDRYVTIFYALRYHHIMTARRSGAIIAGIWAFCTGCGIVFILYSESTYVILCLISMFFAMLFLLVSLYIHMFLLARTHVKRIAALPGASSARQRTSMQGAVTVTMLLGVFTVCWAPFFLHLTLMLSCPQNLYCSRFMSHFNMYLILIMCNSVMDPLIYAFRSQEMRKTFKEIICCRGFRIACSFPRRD

Row | Ki (Melanocortin receptor 3) [nM] | Ki (Melanocortin receptor 4 [1]) [nM] | Structure (SMILES) | other results
1 | 1600 | 3.1 | O=C(N[C@H](Cc1ccc(Cl)cc1Cl)C(=O)N1CCN(c2ccccc2CNCCc2cccs2)CC1)c1ccccc1 | –
2 | – | 1100 | O=C(N[C@H](Cc1csc2ccccc12)C(=O)N1CCN(c2ccccc2CNCCc2cccs2)CC1)OCc1ccccc1 | –
3 | – | – | NCCC(=O)N[C@H](Cc1ccc(Cl)cc1Cl)C(=O)N1CCN(c2ccccc2CNCCc2cccs2)CC1 | IA (Melanocortin receptor 4 [2]): < 3%
4 | 670 | 1.5 | O=C(N[C@H](Cc1ccc(Cl)cc1Cl)C(=O)N1CCN(c2ccccc2CNCCc2cccs2)CC1)N1CCCC1 | Ki [3]: 6900 nM; Ki (Melanocortin receptor 5): 160 nM
5 | 790 | 1.7 | CCNC(=O)N[C@H](Cc1ccc(Cl)cc1Cl)C(=O)N1CCN(c2ccccc2CNCCc2cccs2)CC1 | inhibition [4]: 18%; Ki (Melanocortin receptor 5): 300 nM
6 | 800 | 4.6 | CCOC(=O)N[C@H](Cc1ccc(Cl)cc1Cl)C(=O)N1CCN(c2ccccc2CNCCc2cccs2)CC1 | –
7 | – | 16 | O=C([C@@H](Cc1ccc(Cl)cc1Cl)NCc1nccs1)N1CCN(c2ccccc2CNCCc2cccs2)CC1 | IA (Melanocortin receptor 4 [5]): < 3%
8 | – | 18 | NCCN[C@H](Cc1ccc(Cl)cc1Cl)C(=O)N1CCN(c2ccccc2CNCCc2cccs2)CC1 | IA (Melanocortin receptor 4 [5]): < 3%
9 | 790 | 3.2 | O=C(N[C@H](Cc1ccc(Cl)cc1Cl)C(=O)N1CCN(c2ccccc2CNCCc2cccs2)CC1)OCCF | Ki [3]: 1000 nM; Ki (Melanocortin receptor 5): 560 nM
10 | – | 5 | O=C(NCc1ccccc1F)N[C@H](Cc1ccc(Cl)cc1Cl)C(=O)N1CCN(c2ccccc2CNCCc2cccs2)CC1 | –
11 | 1000 | 2.4 | CC(C)(C)NC(=O)N[C@H](Cc1ccc(Cl)cc1Cl)C(=O)N1CCN(c2ccccc2CNCCc2cccs2)CC1 | –
12 | – | 94 | N[C@H](Cc1ccc(Cl)cc1Cl)C(=O)N1CCN(c2ccccc2CNCCc2cccs2)CC1 | IA (Melanocortin receptor 4 [5]): < 3%
13 | – | > 10000 | O=C(N[C@H](Cc1cscn1)C(=O)N1CCN(c2ccccc2CNCCc2cccs2)CC1)OCc1ccccc1 | –
14 | 830 | 2.8 | COC(=O)CCC(=O)N[C@H](Cc1ccc(Cl)cc1Cl)C(=O)N1CCN(c2ccccc2CNCCc2cccs2)CC1 | –
15 | 570 | 2.4 | CC(=O)N[C@H](Cc1ccc(Cl)cc1Cl)C(=O)N1CCN(c2ccccc2CNCCc2cccs2)CC1 | inhibition [4]: 31%; Ki (Melanocortin receptor 5): 730 nM
16 | – | 14 | CS(=O)(=O)N[C@H](Cc1ccc(Cl)cc1Cl)C(=O)N1CCN(c2ccccc2CNCCc2cccs2)CC1 | IA (Melanocortin receptor 4 [5]): < 3%
17 | – | 23 | O=C(N[C@H](Cc1ccc(Cl)cc1Cl)C(=O)N1CCN(c2ccccc2CNCCc2cccs2)CC1)OCc1ccccc1 | –
18 | – | 3600 | O=C(N[C@H](Cc1cnc[nH]1)C(=O)N1CCN(c2ccccc2CNCCc2cccs2)CC1)OCc1ccccc1 | –

Row | Ki (Melanocortin receptor 3) [nM] | Ki (Melanocortin receptor 4 [1]) [nM] | Structure (SMILES) | other results
19 | 1300 | 4.5 | CC(C)OC(=O)N[C@H](Cc1ccc(Cl)cc1Cl)C(=O)N1CCN(c2ccccc2CNCCc2cccs2)CC1 | inhibition [4]: 9%; Ki (Melanocortin receptor 5): 680 nM
20 | – | 2300 | O=C(N[C@H](Cc1c[nH]c2ccccc12)C(=O)N1CCN(c2ccccc2CNCCc2cccs2)CC1)OCc1ccccc1 | –
21 | – | 18 | O=C([C@@H](Cc1ccc(Cl)cc1Cl)NCC1CC1)N1CCN(c2ccccc2CNCCc2cccs2)CC1 | IA (Melanocortin receptor 4 [5]): < 3%
22 | 860 | 2.1 | O=C(NC1CC1)N[C@H](Cc1ccc(Cl)cc1Cl)C(=O)N1CCN(c2ccccc2CNCCc2cccs2)CC1 | –
23 | 390 | 2.9 | O=C(NCCO)N[C@H](Cc1ccc(Cl)cc1Cl)C(=O)N1CCN(c2ccccc2CNCCc2cccs2)CC1 | inhibition [4]: 8%; Ki (Melanocortin receptor 5): 350 nM
24 | – | 23 | CC(C)CN[C@H](Cc1ccc(Cl)cc1Cl)C(=O)N1CCN(c2ccccc2CNCCc2cccs2)CC1 | IA (Melanocortin receptor 4 [5]): < 3%
25 | 810 | 5 | COC(=O)N[C@H](Cc1ccc(Cl)cc1Cl)C(=O)N1CCN(c2ccccc2CNCCc2cccs2)CC1 | –
26 | 950 | 2 | NCCCC(=O)N[C@H](Cc1ccc(Cl)cc1Cl)C(=O)N1CCN(c2ccccc2CNCCc2cccs2)CC1 | –
27 | – | 420 | O=C(N[C@H](Cc1cccc2ccccc12)C(=O)N1CCN(c2ccccc2CNCCc2cccs2)CC1)OCc1ccccc1 | –
28 | – | 31 | O=C([C@@H](Cc1ccc(Cl)cc1Cl)NCc1ccccc1)N1CCN(c2ccccc2CNCCc2cccs2)CC1 | IA (Melanocortin receptor 4 [5]): < 3%
29 | – | 7.9 | COc1ccc2ccccc2c1CCCCN1CCN(CC(c2ccc(F)cc2)N2CCN(C(C)C)CC2)CC1 (configuration not stated) | –
30 | 560 | 2 | CN(C)C(=O)N[C@H](Cc1ccc(Cl)cc1Cl)C(=O)N1CCN(c2ccccc2CNCCc2cccs2)CC1 | Ki [3]: 6800 nM; Ki (Melanocortin receptor 5): 350 nM
31 | 580 | 1.3 | O=C(NC1CCCC1)N[C@H](Cc1ccc(Cl)cc1Cl)C(=O)N1CCN(c2ccccc2CNCCc2cccs2)CC1 | –
32 | – | – | NCCC(=O)N[C@H](Cc1ccc(Cl)cc1)C(=O)N1CCN(c2ccccc2CNCCc2cccs2)CC1 | IA (Melanocortin receptor 4 [2]): 14%
33 | – | 5700 | O=C(N[C@H](Cc1ccc(O)cc1)C(=O)N1CCN(c2ccccc2CNCCc2cccs2)CC1)OCc1ccccc1 | –
34 | – | – | O=C(N[C@H](Cc1ccc(Cl)cc1)C(=O)N1CCN(c2ccccc2CNCCc2cccs2)CC1)C1CCCNC1 (some centres not stated) | IA (Melanocortin receptor 4 [2]): 12%
35 | 450 | 1.4 | CC(C)NC(=O)N[C@H](Cc1ccc(Cl)cc1Cl)C(=O)N1CCN(c2ccccc2CNCCc2cccs2)CC1 | –
